# OX1R antag-1 = antagonists of human orexin 1 receptor | O43613 | CHO/OX1R cells, Fluo-8 calcium fluorescence, orexin A | inhibition, % at 5 µM | 0.43% of 330,000 active | AID 434989;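 active means inhibition above its plate's threshold, mean inhibition of all tested compounds on the plate plus 3 SD, cut at about 37% in these data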;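 further: 0% = orexin A challenge wells and 100% = SB-334867-A antagonist wells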
# OX1R antag-2 = blocks the human orexin 1 receptor; AID 485270; O43613; 1.8% of 330,000 active; inhibition, % at 6.6 µM; OX1R-expressing cells, FRET antagonist read-out; in the data active means inhibition mostly above about 38%, no sharp cut-off; inactive means mostly below about 40%;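 further: 0% = agonist challenge alone and 100% = reference antagonist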
# CHO parental Ca = signal in parental CHO cells, OX1R antagonist counter-screen | parental CHO-K1, ATP-induced calcium, Fluo-8 fluorescence | inhibition, % at 5.6 µM | 0.63% of 330,000 active | AID 463079;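 active means inhibition above that plate's mean sample inhibition plus 3 SD, cut at about 26% in these data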;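 further: 0% = ATP-challenged DMSO wells and 100% = DMSO wells without ATP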
#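 Test system: untransfected parental CHO cell line; also added: ATP stimulus; dosing: 5.6 µM, single dose; signal: calcium-sensitive Fluo-8 fluorescence; measure: percent inhibition of ATP-evoked calcium rise, normalized to controls; benchmarks: low control ATP plus DMSO, high control DMSO only; replication: one well per compound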
# GPR7 antagonist = human neuropeptides B/W receptor 1 antagonism; GPR7-expressing cells, fluorescence antagonist assay; inhibition, % at 4.4 µM; 1.1% of 290,000 active; AID 1861; in the data active means inhibition above about 16%, passing the limit was not always enough;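 further: cells stimulated with the agonist NPW; 0% = agonist with vehicle and 100% = vehicle without agonist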
# Target sequence (P48145 whole entry, looked up): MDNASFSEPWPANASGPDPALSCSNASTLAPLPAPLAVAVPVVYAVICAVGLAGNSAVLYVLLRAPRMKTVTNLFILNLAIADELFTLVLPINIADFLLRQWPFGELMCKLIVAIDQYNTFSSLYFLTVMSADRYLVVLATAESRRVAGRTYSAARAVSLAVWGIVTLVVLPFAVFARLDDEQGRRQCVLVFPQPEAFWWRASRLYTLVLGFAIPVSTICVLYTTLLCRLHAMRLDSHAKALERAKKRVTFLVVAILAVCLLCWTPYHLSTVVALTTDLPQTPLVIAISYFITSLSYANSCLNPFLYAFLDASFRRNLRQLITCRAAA
# TAAR1 antagonist = human TAAR1 antagonism; Q96RJ0; CHO RD-HGA16 TAAR1, Fluo-8 calcium fluorescence, antagonist; inhibition, % at 3 µM; 1.5% of 360,000 active; AID 624466;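 active means inhibition above a per-plate cutoff, the mean inhibition of test compounds on that plate plus 3 SD, cut at about 49% in these data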;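 further: 0% = DMSO plus EC80 beta-PEA response and 100% = DMSO alone without agonist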
# Target sequence (Q96RJ0 whole entry, looked up): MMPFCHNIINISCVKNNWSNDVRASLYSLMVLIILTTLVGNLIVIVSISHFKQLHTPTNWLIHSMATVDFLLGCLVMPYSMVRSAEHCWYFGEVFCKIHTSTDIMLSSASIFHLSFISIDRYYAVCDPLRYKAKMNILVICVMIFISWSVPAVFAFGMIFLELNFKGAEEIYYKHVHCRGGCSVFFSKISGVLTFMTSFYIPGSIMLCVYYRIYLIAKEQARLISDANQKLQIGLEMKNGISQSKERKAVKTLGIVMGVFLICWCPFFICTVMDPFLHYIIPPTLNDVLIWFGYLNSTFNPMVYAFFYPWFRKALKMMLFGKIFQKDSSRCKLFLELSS
#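 Test system – hTAAR1-expressing CHO RD-HGA16 cells, Gα16-coupled · Reagent – β-PEA at EC80 concentration, post-compound challenge · Compound dosing – 3 µM, single point · Timing – 140 s kinetic read after compound, 140 s after agonist · Detection – Fluo-8 intracellular calcium dye fluorescence, real-time kinetic reads · Control set – DMSO and EC80 PEA controls · Repeats – n of 1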
# TAAR1 ag = agonists of human TAAR1; activation, % at 3 µM; 0.99% of 360,000 active; CHO RD-HGA16 TAAR1, Fluo-8 calcium fluorescence; vehicle wells 0%, saturating PEA agonist 100%; Q96RJ0;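 active means activation above the mean activation of all test compounds in the run plus 3 SD, cut at about 38% in these data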
#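 System: CHO-derived RD-HGA16 cells with stable Gα16 and human TAAR1 / Times: 17-24 h plating, Fluo-8 75 min 37 °C, 30 min RT / Technique: calcium-sensitive Fluo-8 signal, excitation 470-495, emission 515-575 nm / Measure: % activation relative to PEA EC100 response / Benchmarks: DMSO and PEA EC100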
# Starred values were filed as active, the others as inactive; · = not tested or not shown. Sampled rows, rich in hits. Any-hit rate of the full collection: about 4.6%.
SMILES,OX1R antag-1,OX1R antag-2,CHO parental Ca,GPR7 antagonist,TAAR1 antagonist,TAAR1 ag
COc1ccc(NC(=O)COc2ccccc2)c(OC)c1,-9,19,-21,4,0,9
C[C@@H]1CNC(=O)c2c(C(=O)Nc3ccc(CNC(=O)OC(C)(C)C)cc3)ncn21,·,·,·,·,50*,13
CCC(CC)C(=O)c1c[nH]c(C(=O)OC)c1,-15,18,-9,-6,-7,5
CCCN1C(=O)c2ccc(C(=O)NC3=NCCS3)cc2C1=O,-43,45*,-12,-11,1,-2
CC1=C(C(=O)N(C(C)C)C(C)C)CC(CC(=O)NC(c2ccccc2)c2ccccc2)C(=O)N1Cc1ccc(C(C)(C)C)cc1 (centres undefined),·,·,·,·,-6,0
CCNC(=O)CC1C(=O)N(c2ccc(F)cc2)C(=O)N1CCc1ccc(OC)cc1 (centres undefined),-12,1,-17,-12,8,3
CCS(=O)(=O)N1CCC(C(=O)OCC(=O)c2ccc(Br)cc2)CC1,-31,12,50*,-14,-4,6
Fc1ccc(-[n+]2nc(Nc3ccccc3)sc2-c2c3ccccc3cc3ccccc23)cc1,-21,25,11,17,25,46*
CCCCNC(=O)C1(C)CCCCN1C(=O)c1ccc2ccccc2n1 (centres undefined),·,·,·,·,-7,0
C[n+]1ccc(/C=N/Nc2nc(Cl)c(C#N)c(Cl)c2Cl)cc1,0,54*,-7,6,4,4
CC(=O)c1ccc(OCC(=O)c2cc(C)n(-c3ccc4c(c3)OCO4)c2C)cc1,19,32,53*,-7,10,4
O=C(c1ccco1)N1CCN(c2ncnc3c2oc2ccccc23)CC1,0,74*,-14,-3,10,14
CCOc1cccc2c1OC1(C)CC2NC(=O)N1c1cccc(Cl)c1 (centres undefined),-8,44*,-4,-9,15,12
Cc1ccc2c(c1)c1c(n2CC(O)CNC(C)(C)C)CCCC1 (centres undefined),·,·,·,21*,0,10
COc1ccc([C@H]2CC(=O)C=C(c3ccc(Cl)c(Cl)c3)C2)cc1,1,8,-29,·,7,5
COCCNC(=O)CN(c1cc(Cl)ccc1OC)S(=O)(=O)c1ccc(C)c([N+](=O)[O-])c1,-3,32,-23,1,-16,11
CC(CCc1ccccn1)(CCc1ccccn1)C(=O)c1ccccc1,·,·,·,·,53*,8
COc1cc(NC(=O)c2ccccc2Cl)ccc1NC(=O)c1cccs1,-25,9,-7,-6,0,4
CC(C(=O)Nc1ccc2c(c1)OCO2)N(c1ccc(Cl)cc1)S(C)(=O)=O (centres undefined),-14,13,-16,-10,-25,-1
Cc1ccc(C)c(Sc2ccc(NC(=O)CCN3C(=O)NC4(CCCC4)C3=O)cc2)c1,60*,11,63*,·,35,8
Cc1ccc(NC(=S)NCc2ccc(S(N)(=O)=O)cc2)cc1Cl,1,2,5,20*,23,16
CC(=O)c1c2c3c(c(Br)ccc3n(C)c1=O)C(=O)c1ccccc1-2,-4,56*,-18,8,-3,4
COc1ccc(NC(=O)C(NC(=O)c2ccc(C)cc2)c2ccccc2)cc1 (centres undefined),-28,15,-7,-12,-22,7
O=C1NC[C@H](c2ccccc2)OC(=O)[C@@H](Cc2ccc(F)cc2)CC/C=C/C[C@H]1CC(=O)N(CCO)Cc1ccccc1,8,18,-20,·,71*,30
CCCc1c(-c2ccccc2OC)ncn1CCc1ccccc1OC,·,·,·,·,21,32
SMILES,OX1R antag-1,OX1R antag-2,CHO parental Ca,GPR7 antagonist,TAAR1 antagonist,TAAR1 ag
COc1cc(NS(=O)(=O)c2c(C)[nH]c(C)c2C(=O)N2CCCCC2)cc(OC)c1OC,-7,17,-17,6,-11,3
C=CCNC(=S)N/N=C(\C)c1ccccn1,24,5,29*,0,20,9
O=S(=O)(NCc1cc(-c2ccc(Cl)cc2)no1)c1ccc(Cl)cc1,51*,20,93*,-12,7,8
O=C(c1cc2ccccc2oc1=O)N(Cc1ccc2c(c1)OCO2)Cc1ccco1,-26,15,-13,-9,47,11
O=C(CN1C(=O)NC2(CCc3ccccc32)C1=O)Nc1ccccc1OC(F)F (centres undefined),-9,8,-10,·,-12,17
CCc1ccccc1-n1c(SCC(=O)c2c(N)n(C3CC3)c(=O)[nH]c2=O)nnc1N1CCOCC1,-6,8,-1,·,-5,7
c1ccc(CNc2nc(NCc3ccccc3)c3sccc3n2)cc1,·,·,·,·,104*,74*
O=C(CCl)N(c1ccccc1)C1CCS(=O)(=O)C1 (centres undefined),-10,-5,-9,-7,2,1
CC(C)Oc1cc(F)ccc1-c1cc(C(=O)Nc2cccc(C(F)(F)F)c2)[nH]n1,·,·,·,·,55*,1
O=Cc1c[nH]c2ccc(S(=O)(=O)N3CCOCC3)cc12,7,-7,6,-5,-3,0
CCN(CC)S(=O)(=O)c1cc([N+](=O)[O-])ccc1NNC(=O)Nc1ccc(Cl)c(Cl)c1,25,63,38*,-6,21,24
COc1ccc(NC(=O)c2ccc3[nH]c(C)c(C)c3c2)c(OC)c1,19,50*,-7,7,0,2
CCC(C)N(C(=O)COC(=O)COc1c(C)cc(C)cc1C)C1CCS(=O)(=O)C1 (centres undefined),-20,22,0,·,-16,3
CCN(C[C@H]1N[C@@](CC)(C(=O)OC)[C@H]2C(=O)N(Cc3ccccc3)C(=O)[C@@H]12)C(=O)c1ccc(C)cc1,-14,9,-19,·,50*,11
COc1ccc(C(=O)/C=C/c2cccc(OCc3ccccc3)c2)cc1CSCC(=O)O,7,21,-14,16,15,3
CCOc1ccc(NC(=O)CSc2nnnn2C2CCCC2)cc1,-19,10,-18,-6,-8,-1
COC(=O)c1cc(NC(=O)C2CCCN(S(=O)(=O)c3c(C)n[nH]c3C)C2)cc(C(=O)OC)c1 (centres undefined),-3,8,-10,-10,-24,1
Cc1cc(C)cc(OCC(=O)N2N=C(c3cccnc3)CC2(O)C(F)(F)F)c1 (centres undefined),-3,5,-3,-5,10,5
CCNC(=O)c1ccccc1SCc1ccccc1,-6,27,-22,-1,0,8

# Compound activity (PubChem)
